Experimental data gathered from unrelated publications.
Compare with care: the assays were run in different laboratories.
lecA: PA-I galactophilic lectin (lecA, Pseudomonas aeruginosa, UniProt Q05097)
Chymotrypsinogen A: Chymotrypsinogen A (Bos taurus, UniProt P00766)
ADH1 W83R: ADH1 (Saccharomyces cerevisiae, UniProt P00330, W83R)

SMILES | target | assay | conditions | Ki [µM]
[N-]=[N+]=NCC(=O)Nc1ccc(S[C@@H]2O[C@H](CO)[C@H](O)[C@H](O)[C@H]2O)cc1 | lecA | ligand displacement, FP | – | 4.16
CCCC[C@H](NC(=O)[C@H](CCC(N)=O)NC(=O)[C@H](CO)NC(=O)[C@H](Cc1ccccc1)NC(=O)CCCCCN)C(=O)N[C@@H](Cc1ccccc1)B(O)O | Chymotrypsinogen A | enzyme activity, inhibitor, fluorescence | – | 0.000135
O=C(Cn1cc(CCN2CCN(c3cc4c(cc3F)c(=O)c(C(=O)O)cn4C3CC3)CC2)nn1)Nc1ccc(S[C@@H]2O[C@H](CO)[C@H](O)[C@H](O)[C@H]2O)cc1 | lecA | ligand displacement, FP | – | 1.48
CCn1c(-c2nc3cc(C(=O)N4CCC[C@@H](N)C4)cc(OC)c3n2C)cc2cccnc21 | Protein-arginine deiminase type-3 (PADI3, Homo sapiens, UniProt Q9ULW8) | enzyme activity, inhibitor | – | 925
Cc1ccc2c(c1)c1c3n2CCNC3CCC1 (stereo not shown) | Amine oxidase [flavin-containing] A (Maoa, Rattus norvegicus, UniProt P21396) | enzyme activity, inhibitor | pH 7.5 | 0.77
OCC(F)(F)F | ADH1 W83R | enzyme activity, inhibitor | – | 980
C/C(=C\C(=O)OCCCCCCCCC(=O)O)C[C@@H]1OC[C@H](C[C@@H]2O[C@H]2[C@@H](C)[C@H](C)O)[C@@H](O)[C@H]1O | Isoleucine--tRNA ligase (ileS, Escherichia coli K-12, UniProt P00956) | enzyme activity, inhibitor, absorbance | – | 0.0008
CCCC[C@H](NC(=O)[C@H](CCC(N)=O)NC(=O)[C@H](CO)NC(=O)[C@H](C)NC(=O)CCCCCN)C(=O)N[C@@H](Cc1ccccc1)B(O)O | Chymotrypsinogen A | enzyme activity, inhibitor, fluorescence | – | 0.0362
O=C(CCCCn1cc(CCN2CCN(c3cc4c(cc3F)c(=O)c(C(=O)O)cn4C3CC3)CC2)nn1)Nc1ccc(S[C@@H]2O[C@H](CO)[C@H](O)[C@H](O)[C@H]2O)cc1 | lecA | ligand displacement, FP | – | 2.7
CCCC[C@H](NC(=O)[C@H](CCC(N)=O)NC(=O)[C@H](CO)NC(=O)[C@H](CO)NC(=O)CCCCCN)C(=O)N[C@@H](CC(C)C)B(O)O | Chymotrypsinogen A | enzyme activity, inhibitor, fluorescence | – | 0.138
NC(=O)C1=CN([C@@H]2O[C@H](COP(=O)(O)OP(=O)(O)OC[C@H]3O[C@@H](n4cnc5c(N)ncnc54)[C@H](O)[C@@H]3O)[C@@H](O)[C@H]2O)C=CC1 | ADH1 W83R | enzyme activity, inhibitor | – | 24
O=C(CCCn1cc(CN2CCN(c3cc4c(cc3F)c(=O)c(C(=O)O)cn4C3CC3)CC2)nn1)Nc1ccc(S[C@@H]2O[C@H](CO)[C@H](O)[C@H](O)[C@H]2O)cc1 | lecA | ligand displacement, FP | – | 3
CCCC[C@H](NC(=O)[C@H](CCC(N)=O)NC(=O)[C@H](CO)NC(=O)C[C@@H](Cc1ccc2ccccc2c1)NC(=O)CCCCCN)C(=O)N[C@@H](Cc1ccccc1)B(O)O | Chymotrypsinogen A | enzyme activity, inhibitor, fluorescence | – | 0.00721
